Experimental data published in ChEMBL document CHEMBL4028911, “Discovery of a Small-Molecule Bromodomain-Containing Protein 4 (BRD4) Inhibitor That Induces AMP-Activated Protein Kinase-Modulated Autophagy-Associated Cell Death in Breast Cancer” (J Med Chem, 2017).
Activity calls are given as the source filed them. No cut-off for these calls is given here.

Key:
[1] = target: Bromodomain-containing protein 4 (Homo sapiens, UniProt O60885); assay: Inhibition of His/thioredoxin-tagged human recombinant BRD4 bromodomain-1 (43 to 166 residues) expressed in Escherichia coli BL21 Star (DE3) pre-incubated for 30 mins followed by biotinylated histone peptide H4 addition measured after 30 mins by AlphaScreen assay
[2] = target: T1, Serine/threonine-protein kinase ULK1 (Homo sapiens) (UniProt O75385); assay: Activation of recombinant human ULK1 (1 to 649 residues) expressed in baculovirus infected Sf9 cells at 1 to 10^6 nM using MBP as substrate after 60 mins in presence of ATP by […] assay
T1 sequence (whole entry): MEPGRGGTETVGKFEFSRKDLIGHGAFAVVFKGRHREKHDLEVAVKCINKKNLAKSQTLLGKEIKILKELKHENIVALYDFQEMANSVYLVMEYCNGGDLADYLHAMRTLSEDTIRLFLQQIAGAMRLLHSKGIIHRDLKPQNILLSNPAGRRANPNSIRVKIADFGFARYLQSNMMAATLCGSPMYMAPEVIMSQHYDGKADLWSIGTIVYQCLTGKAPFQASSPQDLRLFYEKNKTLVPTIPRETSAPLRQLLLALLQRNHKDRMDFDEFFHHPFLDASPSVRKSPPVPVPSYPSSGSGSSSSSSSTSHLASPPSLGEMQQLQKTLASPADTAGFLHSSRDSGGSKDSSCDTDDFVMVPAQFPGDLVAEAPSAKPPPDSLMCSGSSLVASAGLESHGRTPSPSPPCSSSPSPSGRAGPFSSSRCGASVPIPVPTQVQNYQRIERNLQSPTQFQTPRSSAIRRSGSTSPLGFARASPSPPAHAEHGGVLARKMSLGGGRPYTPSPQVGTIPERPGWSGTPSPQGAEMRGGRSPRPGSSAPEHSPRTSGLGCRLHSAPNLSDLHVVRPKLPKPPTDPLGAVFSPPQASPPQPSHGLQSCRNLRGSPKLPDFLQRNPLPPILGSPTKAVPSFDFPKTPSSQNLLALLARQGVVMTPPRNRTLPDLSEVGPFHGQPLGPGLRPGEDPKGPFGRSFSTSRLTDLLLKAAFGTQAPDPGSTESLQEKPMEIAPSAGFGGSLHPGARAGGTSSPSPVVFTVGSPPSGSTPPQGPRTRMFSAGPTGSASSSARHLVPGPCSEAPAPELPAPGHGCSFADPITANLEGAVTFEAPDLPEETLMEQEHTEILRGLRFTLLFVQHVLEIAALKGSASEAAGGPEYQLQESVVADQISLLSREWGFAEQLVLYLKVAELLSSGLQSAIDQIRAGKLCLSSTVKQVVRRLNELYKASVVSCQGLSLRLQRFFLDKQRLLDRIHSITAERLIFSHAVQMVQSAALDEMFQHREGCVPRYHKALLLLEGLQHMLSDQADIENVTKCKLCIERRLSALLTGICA
Method in brief: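 ADP-Glo luminescent kinase assay; AMPK or ULK1 enzyme, substrate, ATP and compound diluted in 40 mM Tris pH 7.5, 20 mM MgCl2, 0.1 mg/ml BSA, 50 µM DTT. Enzyme (10 ng) mixed with MBP (0.1 µg/µl)/ATP (10 µM) and compound, 60 min at room temperature. ADP-Glo reagent 40 min, then detection reagent 30 min, luminescence read; signal rises with kinase activity.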

[3] = target: Bromodomain-containing protein 2 (Homo sapiens, UniProt P25440); assay: Inhibition of recombinant human N-terminal GST-tagged BRD2 bromodomain-2 (339 to 459 residues) expressed in Escherichia coli expression system after 120 mins by TR-FRET assay
Method in brief: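 TR-FRET bromodomain binding. Recombinant BRD domain, BET ligand and test agent in 20 μl assay buffer with 1% DMSO final. Incubated 120 min at room temperature. Blank lacks BET ligand.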

Mus musculus = assay: Induction of cleavage of caspase-3 in BALB/c mouse xenografted with human MCF7 cells at 100 mg/kg, ig administered once a day for 24 days by Western blot analysis; type: functional, organism-based
Method in brief: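 Female BALB/c nude mice (6-8 weeks) given 5×10^6 MCF-7 or MDA-MB-231 cells subcutaneously. At 100 mm3 tumours, dosed intragastrically once daily (25, 50, 100 mg/kg, or vehicle) for 24 or 27 days. Excised tumours lysed and probed by western blot for caspase-3 cleavage.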

MCF7 = assay: Downregulation of HMGB1 expression in human MCF7 cells at 1.5 uM measured up to 24 hrs by Western blot analysis; type: functional, cell-based
Method in brief: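 MCF-7 (1.5 µM) or MDA-MB-231 (3 µM) cells treated for indicated times. Adherent and floating cells lysed in RIPA with 1 mM PMSF, 4°C for 1 h. Equal protein run on 10-15% SDS-PAGE, transferred to PVDF, blocked with milk or BSA, probed with primary then HRP secondary antibodies, ECL detection; β-actin as loading control.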

Chain of Bromodomain-containing protein 2 (P25440 whole entry, the tested form may be a part): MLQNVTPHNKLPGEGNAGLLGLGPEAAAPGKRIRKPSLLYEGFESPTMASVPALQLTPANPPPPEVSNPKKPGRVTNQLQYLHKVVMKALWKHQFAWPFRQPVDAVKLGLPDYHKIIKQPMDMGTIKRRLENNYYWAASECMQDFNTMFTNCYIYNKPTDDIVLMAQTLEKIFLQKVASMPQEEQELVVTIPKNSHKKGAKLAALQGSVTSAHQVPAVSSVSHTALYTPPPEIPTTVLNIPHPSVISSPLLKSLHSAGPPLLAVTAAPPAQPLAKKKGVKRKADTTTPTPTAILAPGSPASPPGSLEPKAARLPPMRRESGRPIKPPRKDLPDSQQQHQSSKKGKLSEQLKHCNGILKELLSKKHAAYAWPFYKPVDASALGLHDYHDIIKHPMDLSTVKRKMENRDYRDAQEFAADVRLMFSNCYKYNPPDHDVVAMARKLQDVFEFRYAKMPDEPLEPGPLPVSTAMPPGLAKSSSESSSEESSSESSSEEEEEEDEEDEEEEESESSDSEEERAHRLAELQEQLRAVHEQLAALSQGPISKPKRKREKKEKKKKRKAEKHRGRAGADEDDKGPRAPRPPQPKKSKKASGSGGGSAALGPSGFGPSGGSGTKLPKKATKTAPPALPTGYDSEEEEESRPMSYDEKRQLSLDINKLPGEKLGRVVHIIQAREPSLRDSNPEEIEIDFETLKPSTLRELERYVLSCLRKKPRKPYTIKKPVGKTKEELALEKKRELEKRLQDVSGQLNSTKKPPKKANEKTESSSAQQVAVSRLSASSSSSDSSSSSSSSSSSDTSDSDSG

IC50 [1]: 430 nM
Activity [2]: inactive
IC50 [3]: > 100000 nM
SMILES: Cc1cc(-c2nc3sc4c(c3c(=O)[nH]2)CCN(C)C4)cc(C)c1O
Activity (Mus musculus): Active
Activity (MCF7): Active
